Data on 1 compound can be found in ChEMBL document CHEMBL4765325, “Discovery of dihydropyrrolidones as novel inhibitors against influenza A virus” (Eur J Med Chem, 2020).

SMILES strings stand for the structures.

One data set deals with Influenza A virus. Description: Antiviral activity against Influenza A virus (A/Puerto Rico/8/34(H1N1)) harboring NA H274Y mutant infected in dog MDCK cells assessed as reduction in virus-induced cytopathogenicity incubated for 48 hrs by microscopic analysis. The class given is functional, organism-based, A/Puerto Rico/8/1934(H1N1). In outline: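 MDCK cells were infected with each IAV strain at 100TCID₅₀ for 1 h, then washed twice with PBS. They were cultured 48 h in DMEM with two-fold serial compound dilutions and 1 mg/ml TPCK. Antiviral activity was read by an MTT-based method, giving IC₅₀ from triplicate wells as mean SD.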

Data set [1] in a line: Selectivity index, ratio of CC50 for dog MDCK cells to IC50 for antiviral activity against Influenza A virus (A/Puerto Rico/8/34(H1N1)) harboring NA H274Y mutant. It counts as toxicity. Particulars: read-out: Ratio CC50/IC50. In outline:
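SI = CC50/IC50, both from MTT read-outs in MDCK cells in triplicate. Cytotoxicity: 2 × 10⁴ cells/well, overnight at 37 °C with 5% CO2, then compound at 1.56–400 µM for 48 h, MTT 4 h, DMSO, A570. Antiviral: cells infected 1 h, washed, then cultured 48 h in DMEM with TPCK and two-fold serial compound dilutions.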

Take `CCOC(=O)C1=C(Nc2ccc(C(F)(F)F)cc2)C(=O)N(c2ccc(C(F)(F)F)cc2)C1c1ccccc1` (configuration not stated): the IC50 in the data set on Influenza A virus was 6.48 µM. In addition, the selectivity ratio in data set [1] is above 61.6.
